According to ChEMBL document CHEMBL3271979, “Inhibition of solid tumors by nitrosoureas. 1. Lewis lung carcinoma” (1977):
Activity calls are given as the source filed them. The calls are words filed in the database; no cut-off is given here.

How the values were obtained:
[1] = Antitumor activity against mouse early Lewis lung carcinoma allografted in BDF1 mouse assessed as time delay in tumor growth at 15 mg/kg, ip administered as single dose on 1 or 2 days post-tumor implantation; type: functional; details: route intraperitoneal
Procedure, shortened: (§1)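 BDF1 mice (C57Blk/6 × DBA/2) implanted sc by trocar with ~40 mg Lewis lung tumor fragments from bacteriologically sterile donors. A single ip dose was given on day 1 or 2, as a solution or suspension in water or saline with suspending agent, at ≤0.5 ml. Tumors were measured by caliper at least twice weekly, with weight = ab²/2. Delay was taken as the days for the tumor to reach 1 g.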

[2] = Antitumor activity against mouse early Lewis lung carcinoma allografted in BDF1 mouse assessed as increase in host life span at 10 mg/kg, ip administered as single dose on 1 or 2 days post-tumor implantation; type: functional; details: route intraperitoneal
Procedure, shortened: (§2)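 Early disease: BDF1 mice carrying sc trocar implants of about 40 mg Lewis lung fragments. One ip dose given on day 1 or 2 after implant, in distilled water or saline, at ≤0.5 ml. Endpoints were % increase in life-span of dying animals and delay in days for the primary tumor to reach 1 g. Untreated controls served as reference.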

[3] = Ratio of ED50 for antitumor activity against mouse L1210 cells allografted in ip dosed mouse to LD10 for mouse
[4] = Antitumor activity against mouse early Lewis lung carcinoma allografted in BDF1 mouse assessed as time delay in tumor growth at 10 mg/kg, ip administered as single dose on 1 or 2 days post-tumor implantation; type: functional; details: route intraperitoneal
Procedure, shortened: (§3)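 Sc trocar implants of about 40 mg Lewis lung fragments in BDF1 mice. A single ip injection was given on day 1 or 2, in water or physiological saline, at ≤0.5 ml. Tumor size came from caliper length and width as w = ab²/2, measured at least twice weekly. Growth delay is the extra days taken to reach 1 g, compared with untreated controls.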

[5] = Antitumor activity against mouse advanced Lewis lung carcinoma allografted in BDF1 mouse assessed as increase in host life span at 22 mg/kg, ip administered as single dose on 7th day post-tumor implantation; type: functional; details: route intraperitoneal
Procedure, shortened: (§4)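 BDF1 mice (C57Blk/6 × DBA/2) implanted sc by trocar with about 40 mg Lewis lung tumor fragments from bacteriologically sterile donors. Advanced-disease groups held tumors of about 400 mg by day 6-7, sized by caliper (w = ab²/2). Single ip injection on day 7, in water or saline vehicle, at or below the LD10 in normal mice. Tumors measured at least twice weekly.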

[6] = Antitumor activity against mouse early Lewis lung carcinoma allografted in ip dosed BDF1 mouse assessed as disease cure administered as single dose on 1 or 2 days post-tumor implantation measured for 80 days post-drug treatment; type: functional
Procedure, shortened: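 BDF1 mice implanted sc by trocar with ~40 mg Lewis lung fragments from sterile donor tumors. A single ip dose was given on day 1 or 2 after implant, in water or saline vehicle. Cures were scored in animals observed for at least 80 days after treatment. Drug-toxicity controls were matched non-tumor-bearing mice monitored for body weight and deaths.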

Mus musculus [7] = assay: Antitumor activity against mouse advanced Lewis lung carcinoma allografted in BDF1 mouse assessed as disease cure at 22 mg/kg, ip administered as single dose on 7th day post-tumor implantation measured for 80 days post-drug treatment; type: functional, organism-based; design: dose 22 mg/kg
Procedure, shortened: (§5)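 BDF1 mice (C57Blk/6 × DBA/2) implanted sc by trocar with Lewis lung tumor fragments of about 40 mg, taken only from bacteriologically sterile donor tumors. Mice bearing tumors of about 400 mg (day 6-7) were selected. Each received a single ip dose on day 7, at or below the LD10 in normal mice. Groups were of 10 mice. Tumor weight was taken from calipers as w = ab²/2, measured at least twice weekly. Matched non-tumor mice served as toxicity controls.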

Mus musculus [8] = assay: Antitumor activity against mouse advanced Lewis lung carcinoma allografted in ip dosed BDF1 mouse assessed as complete regression of established tumor administered as single dose on day 6 or 7 post-tumor implantation; type: functional, organism-based; procedure, shortened: as §5
Mus musculus [9] = assay: Antitumor activity against mouse advanced Lewis lung carcinoma allografted in ip dosed BDF1 mouse assessed as disease cure administered as single dose on day 6 or 7 post-tumor implantation; type: functional, organism-based; procedure, shortened: as §5
[10] = Antitumor activity against mouse early Lewis lung carcinoma allografted in BDF1 mouse assessed as increase in host life span at 15 mg/kg, ip administered as single dose on 1 or 2 days post-tumor implantation; type: functional; details: route intraperitoneal
Procedure, shortened: (§6)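 BDF1 mice (C57Blk/6 × DBA/2) implanted sc by trocar with ~40 mg Lewis lung tumor fragments from bacteriologically sterile donor tumors. Single ip dose on day 1 or 2, as a solution or suspension in water (CMC or gum acacia) or saline (HPC or Tween 80). Read-out is […]. Same-dose toxicity controls were run in nontumor-bearing mice.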

[11] = Antitumor activity against mouse early Lewis lung carcinoma allografted in BDF1 mouse assessed as increase in host life span at 11 mg/kg, ip administered as single dose on 1 or 2 days post-tumor implantation; type: functional; details: route intraperitoneal; procedure, shortened: as §2
Mus musculus [12] = assay: Antitumor activity against mouse advanced Lewis lung carcinoma allografted in BDF1 mouse assessed as disease cure at 15 mg/kg, ip administered as single dose on 7th day post-tumor implantation measured for 80 days post-drug treatment; type: functional, organism-based; design: dose 15 mg/kg; procedure, shortened: as §5
[13] = Antitumor activity against mouse early Lewis lung carcinoma allografted in BDF1 mouse assessed as increase in host life span at 17 mg/kg, ip administered as single dose on 1 or 2 days post-tumor implantation; type: functional; details: route intraperitoneal; procedure, shortened: as §6
[14] = Antitumor activity against mouse advanced Lewis lung carcinoma allografted in BDF1 mouse assessed as increase in host life span at 15 mg/kg, ip administered as single dose on 7th day post-tumor implantation; type: functional; details: route intraperitoneal; procedure, shortened: as §4
[15] = Antitumor activity against mouse early Lewis lung carcinoma allografted in BDF1 mouse assessed as time delay in tumor growth at 17 mg/kg, ip administered as single dose on 1 or 2 days post-tumor implantation; type: functional; details: route intraperitoneal; procedure, shortened: as §1
[16] = Antitumor activity against mouse advanced Lewis lung carcinoma allografted in ip dosed BDF1 mouse assessed as increase in host lifespan administered as single dose on day 6 or 7 post-tumor implantation; type: functional
Procedure, shortened: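 Advanced Lewis lung model: about 40 mg fragments implanted sc by trocar into BDF1 mice, and mice with tumors of about 400 mg (day 6-7) selected. Tumor weight from calipers, w = ab²/2. Agent given as one ip dose in distilled water or physiological saline. Nontumor-bearing mice received matching doses as toxicity controls.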

[17] = Antitumor activity against mouse early Lewis lung carcinoma allografted in BDF1 mouse assessed as time delay in tumor growth at 11 mg/kg, ip administered as single dose on 1 or 2 days post-tumor implantation; type: functional; details: route intraperitoneal; procedure, shortened: as §3
[18] = Antitumor activity against mouse early Lewis lung carcinoma allografted in BDF1 mouse assessed as increase in host life span at 38 mg/kg, ip administered as single dose on 1 or 2 days post-tumor implantation; type: functional; details: route intraperitoneal; procedure, shortened: as §6
[19] = Antitumor activity against mouse early Lewis lung carcinoma allografted in BDF1 mouse assessed as time delay in tumor growth at 38 mg/kg, ip administered as single dose on 1 or 2 days post-tumor implantation; type: functional; details: route intraperitoneal; procedure, shortened: as §1
[20] = Antitumor activity against mouse early Lewis lung carcinoma allografted in BDF1 mouse assessed as increase in host life span at 25 mg/kg, ip administered as single dose on 1 or 2 days post-tumor implantation; type: functional; details: route intraperitoneal; procedure, shortened: as §6
[21] = Antitumor activity against mouse early Lewis lung carcinoma allografted in BDF1 mouse assessed as time delay in tumor growth at 25 mg/kg, ip administered as single dose on 1 or 2 days post-tumor implantation; type: functional; details: route intraperitoneal; procedure, shortened: as §1

In the case of `O=NN(CCCl)C(=O)NC1CSCSC1`, the Time [1] is reported as 4.5 days, the ILS at 10 mg/kg [2] is reported as 24% and the Ratio [3] is reported as 0.3. The Time [4] was 3.5 days, the ILS at 22 mg/kg [5] was 36% and the Activity [6] was 10%. For the same compound, the Activity (Mus musculus [7]) was “inactive”, the inhibition (Mus musculus [8]) was “Active” and the Activity (Mus musculus [9]) was “inactive”. It also gave an ILS at 15 mg/kg [10] of 42%.
For `O=NN(CCCl)C(=O)NC1CCC(=O)NC1=O` (centres undefined), the ILS at 11 mg/kg [11] was 32%, the Activity (Mus musculus [12]) was “inactive” and the Ratio [3] was 0.4. It also gave an ILS at 17 mg/kg [13] of 28%, an ILS at 15 mg/kg [14] of 49% and a Time [15] of 3.8 days. For the same compound, the ILS [16] was over 25%, the Activity [6] was 10% and the Time [17] was 1.4 days. The inhibition (Mus musculus [8]) was “Active” and the Activity (Mus musculus [9]) was “inactive”.
Compound `O=NN(CCCl)C(=O)N[C@H]1CC[C@@H](CC(=O)O)CC1` has an ILS at 38 mg/kg [18] of 42%, a Ratio [3] of 0.4 and a Time [19] of 9.2 days. The ILS [16] was under 25%, the Activity [6] was over 50% and the ILS at 25 mg/kg [20] was 59%. For the same compound, the inhibition (Mus musculus [8]) was “inactive” and the Time [21] was 8.2 days.
